For one series, the system named is U-251. Briefly: Antiproliferative activity against human U251MG cells after 72 hrs by sulforhodamine B assay. The format is functional, cell-based. To be noted: U-251, 72 h. In short, it runs like this:
(§1)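 Established GBM lines grown under conditions similar to the short-term cultures (Hams F10, 10% foetal calf serum, 37 °C, no CO₂). Seeded at 3000 cells per well and grown 48 h to exponential phase. Exposed 72 h to serial dilutions from DMSO stocks. Fixed in 10% TCA, stained with 0.4% SRB in 1% acetic acid, dye dissolved in 10mM Tris, absorbance 560nm. EC50 by non-linear variable-slope fit.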
(In general: The SRB assay estimates cell density from bound dye.)

Series [1] in a line: Antiproliferative activity against human IN1760 cells after 72 hrs by sulforhodamine B assay. The format is functional, cell-based. To be noted: IN1760, 72 h. In short, it runs like this: (§2)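 Short-term cultures derived from about 10mg of adult GBM biopsy tissue, used at passages 10 to 14. Grown in Hams F10 with 10% foetal calf serum at 37 °C without CO₂. Seeded at 3000 cells per well, then grown 48 h to exponential phase. Treated 72 h with serial dilutions from DMSO stocks. SRB read-out at 560nm. EC50 from a variable-slope sigmoidal dose-response fit.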

The nature of series [2]: Antiproliferative activity against human IN1528 cells after 72 hrs by sulforhodamine B assay. The format is functional, cell-based. To be noted: IN1528, 72 h. An outline of the steps:
as §2

Another series has as its system U-87 MG. Briefly: Antiproliferative activity against human U87MG cells after 72 hrs by sulforhodamine B assay. Format: functional, cell-based, U-87MG ATCC. An outline of the steps: as §1
Series [3] in a line: Antiproliferative activity against human IN1472 cells after 72 hrs by sulforhodamine B assay. Format: functional, cell-based. To be noted: IN1472, 72 h. An outline of the steps: as §2
Series [4] in a line: Solubility of the compound in DMSO at >1250 uM. Format: physicochemical.

Some results are limits rather than exact numbers.

A word on the EC50: it is the concentration at which the effect is half-maximal. In turn, `Cc1c(O)ccc(O)c1C` registered an EC50 with U-251 of 17 µM.

Turning to `O=C1c2ccccc2C(=O)N1c1ccccc1O`, the EC50 in series [1] is 1080 µM; in series [2], 744 µM; in the series on U-251 it was 916 µM.

As for `Cc1ccc(O)c(-c2cc3ccccc3[nH]2)c1`, the results for the concentration giving a half-maximal response (EC50) (in series [1]; in series [2]; in the series with U-251) were 32 µM, 29 µM and 21 µM, respectively.

Regarding `Oc1ccccc1-c1nc2ccccc2o1`, the half-maximal effective concentration (EC50) in series [1] is over 2500 µM; in the series on U-251, 2260 µM; with U-87 MG it was 52 µM.

Consider `Oc1ccccc1-c1nc2ccccc2s1`, for which the 50% effective concentration (EC50) (in series [3]; in series [1]; in series [2]; with U-251; in the series with U-87 MG) was over 1250 µM each time. For the same compound, the solubility result in series [4] is given as “Insoluble”.

Take `Oc1ccccc1-c1nc2ccccc2[nH]1`: the EC50 was 36 µM in series [1], 25 µM in series [2] and 23 µM in the series on U-251.

Regarding `Oc1ccccc1-c1c[nH]c2ccccc12`, the EC50 in series [1] turned out to be 231 µM; in series [2], 120 µM; in the series with U-251 it was 95 µM.

On to `Oc1ccccc1OCc1ccccc1`, for which the EC50 in series [1] stood at 371 µM; in series [2] it was 193 µM; in the series with U-251, 304 µM.

For the compound `Oc1ccccc1-c1ccc2ccccc2c1`, the concentration for a half-maximal effect (EC50) in series [1] is over 1000 µM; in series [2] it was 104 µM; with U-251, 92 µM; in the series on U-87 MG it was 48 µM.

In the case of `CCCCCCC(=O)Oc1ccccc1-c1cc2ccccc2[nH]1`, the figures for the EC50 (in series [2]; in the series on U-251) were 29 µM and 38 µM, respectively.

As to `CC(=O)Oc1ccccc1-c1cc2ccccc2[nH]1`, the concentration for a half-maximal effect (EC50) in series [2] was determined as 80 µM; in the series with U-251 it was 31 µM.

`Nc1ccccc1-c1cc2ccccc2[nH]1`: the EC50 in series [3] was found to be 155 µM; in series [2] it was 153 µM; in the series with U-251, 328 µM; in the series on U-87 MG it was 257 µM.

For the compound `O=C(Oc1ccccc1-c1cc2ccccc2[nH]1)c1ccccc1`, the values for the EC50 (in series [2]; with U-251) were 38 µM and 39 µM, respectively.

In the case of `Oc1ccc(-c2ccccc2)cc1`, the EC50 in series [1] was 81 µM; in series [2] it was 85 µM; with U-251 it was 102 µM.

As for `Oc1ccccc1-c1cc2ccccc2[nH]1` [2-(2'-HYDROXYPHENYL)-1H-INDOLE], the concentration giving a half-maximal response (EC50) in series [3] was over 625 µM; in series [1] it was 185 µM; in series [2], 99 µM; with U-251 it was 130 µM; with U-87 MG, 126 µM.

Consider `COc1ccccc1-c1cc2ccccc2[nH]1` [2-(2'-METHOXYPHENYL)-1H-INDOLE], for which, in the series on U-87 MG, the EC50 was over 625 µM.

As for `c1ccc(-c2cc3ccccc3[nH]2)cc1` [2-PHENYL-1H-INDOLE], the EC50 (in series [3]; in series [1]; in series [2]; in the series on U-251; in the series on U-87 MG) was over 625 µM each time.

As to `Oc1ccccc1-c1ccccc1` [2-PHENYLPHENOL], the 50% effective concentration (EC50) in series [1] came to 236 µM; in series [2], 361 µM; in the series with U-251 it was 372 µM.

For the compound `CC(=O)Oc1ccccc1C(=O)O` [ASPIRIN], the EC50 is 1410 µM in series [3]; over 4000 µM in series [1]; 787 µM in series [2]; 1340 µM in the series with U-251; 723 µM in the series on U-87 MG.

Consider `COc1ccccc1O` [GUAIACOL], for which the 50% effective concentration (EC50) was 2020 µM in series [3]; over 4000 µM in series [1]; 813 µM in series [2]; 1140 µM in the series with U-251; 492 µM in the series with U-87 MG.

With `Oc1ccc(O)cc1` [HYDROQUINONE], the midpoint of the response with U-251, the EC50, lay at 57 µM.

For the compound `c1ccc2[nH]ccc2c1` [INDOLE], the EC50 (in series [3]; in series [1]; in series [2]; in the series with U-251; with U-87 MG) was over 625 µM each time.

Take `O=[N+]([O-])c1ccccc1O` [NITROPHENOLATE]: the EC50 in series [1] was over 4000 µM; in series [2], 890 µM; in the series on U-251, 1250 µM; in the series on U-87 MG, 888 µM.

Take `Cc1ccccc1O` [ORTHOCRESOL]: the EC50 in series [3] was 1440 µM; in series [1], over 4000 µM; in series [2] it was 744 µM; in the series with U-251, 1560 µM; with U-87 MG it was 664 µM.

As to `Oc1ccccc1` [PHENOL], the EC50 in series [3] is 1730 µM; in series [1], over 4000 µM; in series [2], 747 µM; in the series with U-251, 1230 µM; in the series on U-87 MG, 834 µM.

Regarding `NC(=O)c1ccccc1O` [SALICYLAMIDE], the concentration for a half-maximal effect (EC50) was 1390 µM in series [3]; over 4000 µM in series [1]; 793 µM in series [2]; 1200 µM with U-251; 760 µM in the series with U-87 MG.
